The nature of test [1]: Brca1-Bard1 BiLC signal decrease – luminescence, single concentration, counter-screen for Mdm2/MdmX interaction inhibitor project, confirmation (AID 504668; call rule not given here). To be noted: Brca1/Bard1 bimolecular luciferase complementation counterscreen, at 8 µM, stronger effect = higher value.
Test [2] addresses Tumor necrosis factor receptor superfamily member 10B (Homo sapiens) (UniProt O14763). Kind of test: viability loss of caspase-8 NB7 cells with TRAIL – with/without TRAIL, luminescence panel, confirmation (AID 651596). To be noted: NB7 neuroblastoma + caspase-8, TRAIL sensitization, NB7 Caspase-8, with TRAIL, mean of runs, at 10 µM, stronger effect = higher value.
Assay in test [3]: as above
To be noted: NB7 neuroblastoma + caspase-8, without TRAIL, NB7 Caspase-8, without TRAIL, mean of runs, at 10 µM.

Test [4] can be described thus: HIF-2a driven luciferase blockers, single dose – luminescence, 786-0 RCC cells, confirmation (AID 651580;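 active = mean inhibition across four replicates of at least 40 percent at the single tested concentration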). To be noted: HIF-2a luciferase reporter luminescence, overnight, at 18.8 µM, stronger effect = higher value.
Test [5] is described as follows: HIF-1a luciferase reporter signal reduction – MiaPaCa-2 cells, single concentration, counter-screen for HIF-2a inhibitor project, confirmation (AID 651589;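 active = mean inhibition of the reporter signal across four replicates at the single tested dose of 50% or more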). The following applies: MiaPaCa-2 HIF-1a luciferase reporter, desferoxamine, overnight; at 18.8 µM; stronger effect = higher value. For orientation: Reporter assays use an easily measured gene product as a stand-in for the process of interest.

Test [6] addresses Carboxy-terminal domain RNA polymerase II polypeptide A small phosphatase 1 (Homo sapiens) (UniProt Q9GZU7). Kind of test: SCP1 melting temperature change from compounds – biophysical, differential scanning fluorimetry, orthogonal assay for Scp-1 inhibitor project, confirmation (AID 540329;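 active = substances whose mean melting-temperature shift, as a percentage of the reference inhibitor's shift, reaches about 5.3%, limit read from the data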;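 also: 0% = Tm of DMSO wells and 100% = Tm with sodium orthovanadate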). The following applies: Recombinant SCP1, Sypro Orange thermal shift Tm; at 40 µM; stronger effect = higher value. The method, boiled down: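 System: human Scp-1 phosphatase catalytic domain, residues 76-261; Quantity: 10 µM Scp-1 stock; Medium: Tris acetate pH 5.5, MgCl2, Tween-20; Compound dosing: single dose; Schedule: melting ramp from 20 to 95 °C at 0.03 °C/s; Measured by: differential scanning fluorimetry; Read-out basis: melting temperature shift relative to vanadate; Control set: vanadate reference.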
A general note: DSF heats the sample and reads unfolding from a dye or from intrinsic fluorescence.

Test [7] in a line: inhibition of PEG-3 promoter luciferase signal – cell-based, HeLa, luciferase reporter, single concentration, confirmation (AID 602417;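 active = at 20 µM dose, 40% or more inhibition averaged across four replicates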). The following applies: HeLa PEG-Prom luciferase reporter, luminescence, overnight; at 20 µM; stronger effect = higher value.

Here are results for 42 compounds from PubChem BioAssay.

Some of the results follow. The source made the active and inactive calls. Rule as the data show it, unless noted: active = activity above about 50%; inactive = the rest.

Chain of Carboxy-terminal domain RNA polymerase II polypeptide A small phosphatase 1 (Homo sapiens) (Q9GZU7 76-261 limits assumed): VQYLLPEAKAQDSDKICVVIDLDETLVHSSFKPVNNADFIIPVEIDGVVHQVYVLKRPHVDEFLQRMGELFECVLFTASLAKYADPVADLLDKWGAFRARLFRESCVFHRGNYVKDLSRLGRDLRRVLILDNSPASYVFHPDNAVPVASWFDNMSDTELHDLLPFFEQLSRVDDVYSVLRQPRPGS
Chain of Tumor necrosis factor receptor superfamily member 10B (Homo sapiens) (O14763 whole entry, looked up): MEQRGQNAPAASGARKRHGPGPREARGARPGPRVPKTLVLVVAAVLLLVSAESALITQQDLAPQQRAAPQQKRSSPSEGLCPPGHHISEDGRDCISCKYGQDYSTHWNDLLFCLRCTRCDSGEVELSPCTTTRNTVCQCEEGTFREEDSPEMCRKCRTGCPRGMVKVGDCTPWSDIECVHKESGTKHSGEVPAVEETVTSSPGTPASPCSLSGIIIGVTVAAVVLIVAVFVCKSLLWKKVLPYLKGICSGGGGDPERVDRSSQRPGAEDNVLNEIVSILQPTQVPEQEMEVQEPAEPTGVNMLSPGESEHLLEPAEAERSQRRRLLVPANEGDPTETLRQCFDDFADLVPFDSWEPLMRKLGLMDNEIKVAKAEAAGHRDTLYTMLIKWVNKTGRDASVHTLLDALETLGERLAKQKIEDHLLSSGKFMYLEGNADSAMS

Regarding `Cc1ccc(C)c(C(=O)Cn2ncc(Cl)c(Cl)c2=O)c1`, the inhibition (usually the drop in the measured response relative to a control, in per cent) in test [1] is 31.7% (active). In addition, the activity in test [2] was found to be 99.7%; in test [3], 99.3%.
As for `N#Cc1nc(NCC(F)F)nc(Nc2cc(F)cc(F)c2)n1`, the inhibition in test [1] was 28% (active). Moreover, the activity in test [2] was determined as 63.2%; in test [3] it was 71.3%.
The corresponding values for `O=C(/C=C/c1ccccc1)NC(NC(=S)Nc1ccc(Cl)cc1)C(Cl)(Cl)Cl` (centres undefined) are 23.7% (active), 37.1% and 30.2%.
With `O=C(Nc1ccc(OCC(F)(F)C(F)F)c(C(F)(F)F)c1)c1ccccc1O`, the inhibition in test [1] is 28.2% (active). Also, the activity in test [2] turned out to be 67.8%; in test [3], 68%.
On to `O=C(C[C@@H]1C/C=C/CC[C@H](Cc2ccc(F)cc2)C(=O)OC[C@@H](Cc2ccccc2)NC1=O)N[C@H](CO)Cc1ccccc1`, for which the inhibition in test [1] is 29.8% (active). The activity in test [2] was found to be 87.7%; in test [3], 95.8%.
Take `COc1cccc(N2CCN(c3ncnc4c3cnn4-c3ccc(C)cc3C)CC2)c1`: in test [1], the inhibition was 28% (active). The activity in test [2] turned out to be 97.8%; in test [3], 96%.
The like results for `Cc1ccc2sc(N(CCCN(C)C)C(=O)CCS(=O)(=O)c3ccccc3)nc2c1C` were, in that order, 29.9% (active), 62% and 93%.
As for `Cn1c(=NC(=O)CCl)sc2ccccc21`, the inhibition in test [1] is 28.7% (active). The activity in test [2] worked out at 99.5%; in test [3], 98.7%.
In the case of `O=C(Nc1ccc(OC(F)F)cc1)Nc1cccc(C(F)(F)F)c1`, the inhibition in test [1] was 24.4% (active). The results for the activity in test [2] and in test [3] were 85.3% and 69.6%, respectively.
For the compound `CCCCCCCNC(=O)C1(CC2CC(c3ccc(Cl)cc3)=NO2)CCNCC1` (centres undefined), the inhibition in test [1] was 25.4% (active). For the same compound, the results for the activity in test [2] and in test [3] were 41.9% and 93.1%, respectively.
The like results for `COC(=O)C1=C(C)N(Cc2ccccc2)C(=NCC(C)C)N[C@H]1c1cccc(C(F)(F)F)c1` were, in that order, 26.2% (active), 25.1% and 6.62%.
Regarding `O=C(Nc1ccc(OCC(F)(F)C(F)F)c(C(F)(F)F)c1)c1ccc(Cl)cc1`, the inhibition in test [1] is 34% (active). Besides, the activity in test [2] is 87.3%; in test [3], 65.7%.
The like results for `CCCCCc1ccc(OCCCC[n+]2ccccc2)c(CCCCC)c1` were, in that order, 24.6% (active), 24.6% and 56.7%.
The like results for `O=C(Nc1ccc2c(c1)OCCO2)c1cccc2nc3ccccc3nc12` were, in that order, 27.6% (active), 59.7% and 77.5%.
The like results for `C(=N\Nc1nncc2ccccc12)/c1ccccn1` were, in that order, 29.9% (active), 78.7% and 80.2%.
Turning to `CCCCCCCC[n+]1cccc2c3ccccc3ccc21`, the inhibition in test [1] was 23.3% (active). The activity in test [2] is 74.7%; in test [3] it was 63.9%.
Take `COC(=O)Cc1ccc(NC(=O)c2ccc(C(C)(C)C)cc2)cc1`: the inhibition in test [1] is 28.9% (active). Moreover, the activity in test [2] stood at 76.2%; in test [3], 77.3%.
Regarding `COC(=O)c1sc(NC(=O)c2cc(-c3ccccc3)nc3ccccc23)c(C#N)c1C`, in test [1], the inhibition is 35.4% (active). The results for the activity in test [2] and in test [3] were 52.7% and 39.1%, respectively.
Turning to `Cc1ccc(N(Cc2cc(=O)[nH]c3ccccc23)C(=O)CCl)cc1`, the figures for the inhibition in test [1], in test [4] and in test [5] were 25.3% (active), 76.7% (active) and 107% (active), respectively. The activity in test [2] was 99.1%; in test [3] it was 99.3%.
Take `CCCCn1c(CCl)nc2cc(S(=O)(=O)N3CCOCC3)ccc21`: in test [1], the inhibition was 30.4% (active). For the same compound, the figures for the activity in test [2] and in test [3] were 92.6% and 76.2%, respectively.
As to `COc1ccc(NC(=O)c2nc(S(=O)(=O)Cc3cccc(C)c3)ncc2Cl)c(OC)c1`, the inhibition in test [1] is 23.1% (active). The values for the activity in test [2] and in test [3] were 30% and 66.4%, respectively.
The corresponding values for `Cn1ncc2c(O/N=C(\N)c3ccc(C(F)(F)F)cc3)ncnc21` are 24.2% (active), 98.8% and 98.8%.
The corresponding values for `CN(C)c1ccnc2c[cH-]cc12.[Fe].c1ccc(-[c-]2[c-](-c3ccccc3)[c-](-c3ccccc3)[c-](-c3ccccc3)[c-]2-c2ccccc2)cc1` (centres undefined) are 32% (active), 6.08% and -38.5%.
The corresponding values for `COc1ccccc1C(=O)Nc1nc(-c2ccc(S(=O)(=O)N3CCOCC3)cc2)cs1` are 29.5% (active), 89.5% and 80.6%.
In the case of `CC(=O)Nc1ccc(NC2=Nc3ccccc3N3C2=Nc2c(c(C)nn2-c2ccccc2)C3c2ccccc2)cc1` (centres undefined), in test [1], the inhibition is 32.1% (active). For the same compound, the activity in test [2] amounted to 89.4%; in test [3] it was 73.6%.
The corresponding values for `Cc1ccc2nc(/C(C#N)=C\c3ccc([N+](=O)[O-])o3)[nH]c2c1` are 29.9% (active), 95.6% and 99%.
The like results for `CN(C)CCCNC(=O)c1ccc(-c2nc(-c3ccc(Cl)cc3)cs2)cc1` were, in that order, 28.3% (active), 95.2% and 97.6%.
The like results for `Cn1c(N)c(C(=O)COC(=O)c2ccccc2C(=O)c2ccc(Cl)c([N+](=O)[O-])c2)c(=O)n(C)c1=O` were, in that order, 26.2% (active), 98.5% and 99%.
On to `CCN(CC)CCCNc1ccc(-c2nnc(-c3ccc(OCC(C)C)cc3)o2)cn1`, for which the inhibition in test [1] is 23.9% (active). Moreover, the activity was 82.5% in test [2] and 97.9% in test [3].
With `Cc1ccc(/C=C/C(=O)Nc2ccc([N+](=O)[O-])c(NC(=O)/C=C/c3ccc(C)o3)c2)o1`, in test [6], the thermal shift relative to vanadate control is 11% (active).
The same measure, in the same setting: the value for `Cc1ccc(C(=O)NNC(=O)c2cc3cc4ccccc4nc3s2)cc1` was -10.9% (inactive).
For `O=C(O)c1ccc(N/N=C/c2ccc3ncccc3c2)cc1`, in test [6], the thermal shift relative to vanadate control was 4.85% (inactive). Further, the inhibition in test [4] is 66.4% (active); in test [5], 39.2% (inactive).
In the case of `COc1ccc(Cl)cc1NC(=O)CCS(=O)(=O)c1ccc(Br)cc1`, the thermal shift relative to vanadate control in test [6] is 3.48% (inactive).
As for `Oc1ccc2ccccc2c1N=Nc1nccs1`, the inhibition in test [7] is 82.7% (active).
On to `O=C(Cn1nnc(-c2ccc3c(c2)OCO3)n1)NCc1ccco1`, for which the thermal shift relative to vanadate control in test [6] is 2.67% (inactive).
The same measure, in the same setting: for `CNS(=O)(=O)c1cccc(C(=O)OCC(=O)N2c3ccccc3NC(=O)C2(C)C)c1` the value was 0.5% (inactive).
Same read-out and setting: the value for `COc1ccc(NC(=O)CN(C)C(=O)/C=C/c2cn(Cc3ccccc3)nc2-c2cccnc2)cc1` was -16.5% (inactive); that for `CCOC(=O)C1=C(C)c2ccccc2OC1(C)C(=O)OCC` (centres undefined) was -2.89% (inactive); that for `ON=C1/C(=N\O)CC2(C/C1=N/O)OCCO2` was 4.94% (inactive).
Still for that read-out and setting: for `Cc1nnc(SCC(=O)Nc2ccc(S(=O)(=O)Nc3ccc(Cl)nn3)cc2)s1` the value was 3.43% (inactive); for `Cc1ccc(CCNC(=O)c2ccc3nc4ccccc4c(=O)n3c2)cc1`, -6.77% (inactive).
As for `O=C(COC(=O)c1ccccc1O)NCc1ccco1`, the thermal shift relative to vanadate control in test [6] was -13.8% (inactive).
